Data taken from ChEMBL document CHEMBL1145518, “Potent immune-modulating and anticancer effects of NKT cell stimulatory glycolipids” (2007).
The source made the active and inactive calls. The calls are words filed in the database; no cut-off is given here.

Legend:
[1] = Induction of RANTES secretion in human CD161+ CD3+ NKT cells at 10 ug/ml after 18 hrs relative to basal level; type: functional
Outline: (§1)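 Human Vα24i NKT cell lines were expanded for 10 days on irradiated (3,000 rad) autologous immature DCs with 10 units/ml IL-2. The cells (1 × 10^5) were cocultured with 5 × 10^4 irradiated immature CD14+ DCs plus glycolipid at 10 μg/ml. Supernatants were collected at 18 h and read on a 22-plex Luminex bead panel. Triplicates, mean ± SD.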

[2] = Induction of IL12p40 secretion in human CD161+ CD3+ NKT cells at 10 ug/ml after 18 hrs relative to basal level; type: functional; outline: as §1
dendritic [3] = assay: Activation of TCR in human immature dendritic cells assessed as increase in ERK1/2 phosphorylation; type: cell-based
Outline: (§2)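 Human HeLa, HeLa-CD1d or autologous immature DCs were loaded with glycolipid at 10 μg/ml, or DMSO, for 2 h. Then 3 × 10^5 naïve CD161+/CD3+ NKT cells were added; these were bead-isolated and kept in 100 units/ml IL-2. After 5–10 min the cells were washed and lysed at 4°C. Phospho-CD3ε, ERK1/2 (Thr-185/Tyr-187) and CREB (Ser-133) were read by Luminex bead assay as median fluorescence normalized to total protein, expressed as fold over 1% DMSO.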

Mus musculus [4] = assay: Induction of IL3 secretion in BALB/c mouse serum at 2 ug, iv after 2 hrs relative to control; type: functional
Outline: (§3)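 BALB/c mice received an i.v. injection of 100 μl of glycolipid diluted to 20 μg/ml in saline from DMSO stock, with 1% DMSO as vehicle. Serum cytokines/chemokines were measured at 2 and 18 h after injection.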

TC1 = assay: Antitumor activity in TC1 cells xenografted C57BL/6 mouse assessed as suppression of tumor growth at 2 ug, iv; type: functional, cell-based
Outline: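 C57BL/6 mice (n = 5/group) were inoculated i.v. with TC-1 lung cancer cells. They were then treated i.v. with 2 μg glycolipid per mouse, or 100 μl of 1% DMSO, twice weekly for 4 weeks. Kaplan–Meier survival and body weight were followed, with tumor-free mice as an additional control.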

Mus musculus [5] = assay: Induction of IL12p70 secretion in BALB/c mouse serum at 2 ug, iv after 18 hrs relative to control; type: functional; outline: as §3
HeLa [6] = assay: Activation of TCR in human HeLa cells overexpressing CD1d assessed as increase in CD3epsilon phosphorylation; type: cell-based; outline: as §2
Mus musculus [7] = assay: Induction of MCP1 secretion in BALB/c mouse serum at 2 ug, iv after 2 hrs relative to control; type: functional; outline: as §3
[8] = Induction of GM-CSF secretion in human CD161+ CD3+ NKT cells at 10 ug/ml after 18 hrs relative to basal level; type: functional; outline: as §1
4T1 = assay: Antitumor activity in mouse 4T1 cells xenografted BALB/c mouse assessed as suppression of tumor growth at 2 ug, iv; type: functional, cell-based
Outline: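 BALB/c mice (n = 6) were inoculated s.c. with 4T1 breast cancer cells. From day 3 they were treated i.v. with glycolipid or vehicle twice weekly for 4 weeks. Tumor volume was recorded every 3 days for 1 month, and survival was monitored up to 54 days.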

Mus musculus [9] = assay: Induction of IL4 secretion in BALB/c mouse serum at 2 ug, iv after 2 hrs relative to control; type: functional; outline: as §3
[10] = Induction of IL10 secretion in human CD161+ CD3+ NKT cells at 10 ug/ml after 18 hrs relative to basal level; type: functional; outline: as §1
Mus musculus [11] = assay: Induction of TNFalpha secretion in BALB/c mouse serum at 2 ug, iv after 18 hrs relative to control; type: functional; outline: as §3
[12] = Induction of IL13 secretion in human CD161+ CD3+ NKT cells at 10 ug/ml after 18 hrs relative to basal level; type: functional; outline: as §1
[13] = Induction of IL15 secretion in human CD161+ CD3+ NKT cells at 10 ug/ml after 18 hrs relative to basal level; type: functional; outline: as §1
Mus musculus [14] = assay: Induction of GM-CSF secretion in BALB/c mouse serum at 2 ug, iv after 2 hrs relative to control; type: functional; outline: as §3
Mus musculus [15] = assay: Induction of RANTES secretion in BALB/c mouse serum at 2 ug, iv after 2 hrs relative to control; type: functional; outline: as §3
dendritic [16] = assay: Activation of TCR in human immature dendritic cells assessed as increase in CREB phosphorylation; type: cell-based; outline: as §2
Mus musculus [17] = assay: Induction of IL12p40 secretion in BALB/c mouse serum at 2 ug, iv after 18 hrs relative to control; type: functional; outline: as §3
[18] = Induction of IL4 secretion in human CD161+ CD3+ NKT cells at 10 ug/ml after 18 hrs relative to basal level; type: functional; outline: as §1
[19] = Induction of IL6 secretion in human CD161+ CD3+ NKT cells at 10 ug/ml after 18 hrs relative to basal level; type: functional; outline: as §1
Mus musculus [20] = assay: Induction of MIPbeta secretion in BALB/c mouse serum at 2 ug, iv after 2 hrs relative to control; type: functional; outline: as §3
Mus musculus [21] = assay: Induction of IL10 secretion in BALB/c mouse serum at 2 ug, iv after 18 hrs relative to control; type: functional; outline: as §3
Mus musculus [22] = assay: Induction of IL13 secretion in BALB/c mouse serum at 2 ug, iv after 2 hrs relative to control; type: functional; outline: as §3
[23] = Induction of IL12p70 secretion in human CD161+ CD3+ NKT cells at 10 ug/ml after 18 hrs relative to basal level; type: functional; outline: as §1
[24] = Induction of MCP1 secretion in human CD161+ CD3+ NKT cells at 10 ug/ml after 18 hrs relative to basal level; type: functional; outline: as §1
[25] = Induction of MIPalpha secretion in human CD161+ CD3+ NKT cells at 10 ug/ml after 18 hrs relative to basal level; type: functional; outline: as §1
Mus musculus [26] = assay: Induction of IL1-beta secretion in BALB/c mouse serum at 2 ug, iv after 18 hrs relative to control; type: functional; outline: as §3
Mus musculus [27] = assay: Induction of IL6 secretion in BALB/c mouse serum at 2 ug, iv after 2 hrs relative to control; type: functional; outline: as §3
HeLa [28] = assay: Activation of TCR in human HeLa cells overexpressing CD1d assessed as increase in ERK1/2 phosphorylation; type: cell-based; outline: as §2
[29] = Induction of IL3 secretion in human CD161+ CD3+ NKT cells at 10 ug/ml after 18 hrs relative to basal level; type: functional; outline: as §1
HeLa [30] = assay: Activation of TCR in human HeLa cells overexpressing CD1d assessed as increase in CREB phosphorylation; type: cell-based; outline: as §2
[31] = Induction of IFN-gamma secretion in human CD161+ CD3+ NKT cells at 10 ug/ml after 18 hrs relative to basal level; type: functional; outline: as §1
Mus musculus [32] = assay: Induction of IFN-gamma secretion in BALB/c mouse serum at 2 ug, iv after 18 hrs relative to control; type: functional; outline: as §3

Row | Structure (SMILES) | Activity [1] | Activity [2] | Activity (dendritic [3]) | Activity (Mus musculus [4]) | Activity (TC1) | Activity (Mus musculus [5]) | Activity (HeLa [6]) | Activity (Mus musculus [7]) | Activity [8] | Activity (4T1) | Activity (Mus musculus [9]) | Activity [10] | Activity (Mus musculus [11]) | Activity [12] | Activity [13] | Activity (Mus musculus [14]) | Activity (Mus musculus [15]) | Activity (dendritic [16]) | Activity (Mus musculus [17]) | Activity [18] | further results
1 | CCCCCCCCCCCCCCCCCCCCCCCCCC(=O)N[C@@H](CO[C@H]1O[C@H](CO)[C@H](O)[C@H](O)[C@H]1O)[C@H](O)[C@H](O)CCCCCCCCCCCCCC [RGI-7000] | 1.6 | 1.4 | 30 | 3 | Active | 3.2 | 7.3 | 18.7 | 3.5 | Active | 240 | 1.2 | 51 | 1.8 | 2.6 | 13.1 | 2.6 | 68 | 2.8 | 3.9 | Activity [19]: 1.8; Activity (Mus musculus [20]): 3.6; Activity (Mus musculus [21]): 3.6; Activity (Mus musculus [22]): 15.1; Activity [23]: 1.8; Activity [24]: 0.9; Activity [25]: 2.9; Activity (Mus musculus [26]): 7.8; Activity (Mus musculus [27]): 5.5; Activity (HeLa [28]): 6.6; Activity [29]: 1.9; Activity (HeLa [30]): 32; Activity [31]: 3.4; Activity (Mus musculus [32]): 300
2 | CCCCCCCCCCCCCCCCCCCCCCCCCC(=O)N[C@@H](CO[C@H]1O[C@H](CO)[C@H](O)[C@H](O)[C@H]1O)[C@H](O)[C@H](O)CCc1ccccc1 | 2.5 | 1.8 | 35 | 38.8 | Active | 6.6 | 7.3 | 32.9 | 4.3 | Active | 115 | 1.2 | 2.3 | 2.3 | 2.3 | 7.9 | 2.1 | 158 | 3.5 | 2.7 | Activity [19]: 2.8; Activity (Mus musculus [20]): 5.3; Activity (Mus musculus [21]): 2.2; Activity (Mus musculus [22]): 12.6; Activity [23]: 3.2; Activity [24]: 2; Activity [25]: 3.6; Activity (Mus musculus [26]): 3.4; Activity (Mus musculus [27]): 6.3; Activity (HeLa [28]): 6.6; Activity [29]: 1.7; Activity (HeLa [30]): 41; Activity [31]: 6.6; Activity (Mus musculus [32]): 122.5
